Measurements reported in ChEMBL document CHEMBL1143027, “An efficient synthesis of 3-fluoro-5-thio-xylofuranosyl nucleosides of thymine, uracil, and 5-fluorouracil as potential antitumor or/and antiviral agents” (Bioorg Med Chem, 2007).
Where “and” joins values, the source holds several entries; their conditions need not be identical. Equal values may be shown once.

How the values were obtained:
[1] = tested on: MCF7; assay: Cytotoxicity against human MCF7 cells after 72 hrs; type: functional; conditions: MCF7, 72 h
Summary of the method: (§1)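 Cells grown in DMEM with 5% FCS and L-glutamine, then seeded in 96-well plates. Treated with 3-fold serial dilutions (initial 0.5 mg/mL; DMSO stocks, final DMSO <0.1%) for 72 h at 37 °C. Treated wells (n=2) compared with controls (n=24). CC50 read from the concentration–effect curve.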

[2] = tested on: H4; assay: Selectivity index, Ratio of CC50 for human H4 cells to CC50 for human Caco-2 cells; type: functional
Summary of the method: (§2)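 Tumor selectivity index: CC50 on normal fetal intestinal H4 cells divided by CC50 on the named tumor line, both from the 72 h crystal violet cytotoxicity assay.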

[3] = tested on: H4; assay: Selectivity index, Ratio of CC50 for human H4 cells to CC50 for human skin melanoma cells; type: functional; summary of the method: as §2
[4] = tested on: Rotavirus; assay: Antiviral activity against rotavirus RF infected human Caco-2 cells following viral attachment after 72 hrs; type: functional, organism-based; conditions: Caco-2, 72 h
Summary of the method: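 Washed Caco-2 monolayers exposed to rotavirus RF (1.5 TCID50/mL) for 1 h at 37 °C, 5% CO2 to allow attachment. Unbound virus washed off with plain DMEM, then 3-fold compound dilutions (initial 0.5 mg/mL) added at once. Infected wells (n=6) compared with virus-only controls (n=6). IC50 read from the curve.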

[5] = Cytotoxicity against human H4 cells after 72 hrs; type: cell-based
Summary of the method: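 H4 human fetal small intestine cells grown in DMEM with 5% fetal calf serum and L-glutamine (2 mmol/L). Cells were exposed to 3-fold serial dilutions starting at 0.5 mg/mL (DMSO stock, final DMSO <0.1%) at 37 °C for 72 h. Treated (n = 2) vs control (n = 24) wells; CC50 from concentration–effect curve.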

[6] = tested on: Rotavirus; assay: Antiviral activity against rotavirus RF in human Caco-2 cells after neutralization of virus in solution pre-incubated with compound for 12 hrs before infection; type: functional, organism-based
Summary of the method: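 Rotavirus RF (grown on Caco-2 with trypsin, 1.5 TCID50/mL, 100 µL per well) pre-incubated 12 h with 3-fold compound dilutions (initial 0.5 mg/mL) in trypsin-containing DMEM, then added to Caco-2 monolayers at 37 °C, 5% CO2. Infected treated wells (n=6) compared with virus-only wells (n=6). IC50 read from the concentration–effect curve.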

[7] = Selectivity index, Ratio of CC50 for human Caco-2 cells to IC50 for rotavirus RF infected human Caco2 cells after viral attachment; type: functional
Summary of the method: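 Ratio of Caco-2 CC50 (72 h crystal violet assay) to rotavirus IC50 from the post-attachment infectivity assay.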

[8] = tested on: Caco-2; assay: Growth inhibition of human Caco-2 cells after 10 days; type: functional, cell-based; conditions: Caco-2, 240 h
Summary of the method: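 Caco-2 cells seeded at 10 cells/well in DMEM/10% FBS with 3-fold compound dilutions (initial 0.5 mg/mL), six wells per series. Incubated 10 days at 37 °C in a humidified incubator, then colonies counted. Colony number in treated wells (n=2) compared with controls (n=24). IC50 read from the concentration–effect curve.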

[9] = Cytotoxicity against human skin melanoma cells after 72 hrs; type: functional; conditions: Melanoma cell; summary of the method: as §1
[10] = tested on: MCF7; assay: Selectivity index, Ratio of CC50 for human H4 cells to CC50 for human MCF7 cells; type: functional; summary of the method: as §2
[11] = Selectivity index, Ratio of CC50 for human Caco-2 cells to IC50 for rotavirus RF in human Caco2 cells after neutralization of virus in solution before infection; type: functional
Summary of the method: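 Ratio of Caco-2 CC50 (72 h crystal violet assay) to rotavirus IC50 from the 12 h pre-attachment neutralization assay.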

[12] = tested on: Caco-2; assay: Cytotoxicity against human Caco-2 cells after 72 hrs; type: functional; conditions: Caco-2, 72 h; summary of the method: as §1

| SMILES | CC50 [1] [µM] | Selectivity index [2] | Selectivity index [3] | IC50 [4] | CC50 at 72 h [5] [mM] | IC50 [6] | Ratio CC50/IC50 [7] | IC50 [8] [µM] | CC50 [9] [µM] | Selectivity index [10] | Ratio CC50/IC50 [11] | CC50 [12] [µM] |
| --- | --- | --- | --- | --- | --- | --- | --- | --- | --- | --- | --- | --- |
| CC(=O)O[C@@H]1[C@@H](F)[C@@H](CSC(C)=O)O[C@H]1n1cc(C)c(=O)[nH]c1=O | 278 | 2.5 | 0.5 | 16.6 µM and 6 µg/mL | 0.139 | 2 µg/mL and 5.55 µM | 3.33 | 1.9 | 278 | 0.5 | 10 | 55.5 |
| O=c1[nH]cc(F)c(=O)[nH]1 [FLUOROURACIL] | 769 | 10 | 83.4 |  | 3.84 |  |  | 1.5 | 46.1 | 5 |  | 384 |
| CC(=O)O[C@@H]1[C@@H](F)[C@@H](CSC(C)=O)O[C@H]1n1ccc(=O)[nH]c1=O | 289 | 25 | 83.5 | 17.3 µM and 6 µg/mL | 1.44 | 6 µg/mL and 17.3 µM | 3.33 | 5.8 | 17.3 | 5 | 3.33 | 57.8 |
| CC(=O)O[C@@H]1[C@@H](F)[C@@H](CSC(C)=O)O[C@H]1n1cc(F)c(=O)[nH]c1=O | 1370 | 25 | 83.2 | 16.5 µM and 6 µg/mL | 1.37 | 6 µg/mL and 16.5 µM | 3.33 | 16.5 | 16.5 | 1 | 3.33 | 54.9 |
| Cc1cn([C@H]2C[C@H](N=[N+]=[N-])[C@@H](CO)O2)c(=O)[nH]c1=O [ZIDOVUDINE] |  |  |  | 22.4 µM and 6 µg/mL |  | 20 µg/mL and 74.8 µM | 2.5 |  |  |  | 0.75 |  |
